Results as given in article PMC2806602 (The Journal of neuroscience : the official journal of the …, 2009).
Numbering of substitutions follows the chain as printed.

Tests used:
GluRδ2^Lc D742A = target: T1, GluRδ2^Lc D742A (Rattus norvegicus, UniProt Q63226, A654T/D742A); test: Two-electrode voltage-clamp recordings in Xenopus oocytes, GluRδ2^Lc D742A; assay type: cell-based; settings: 3 mM Ca^2+; baseline spontaneously active current; ± SEM
T1 sequence (Q63226 24-1007 A654T/D742A): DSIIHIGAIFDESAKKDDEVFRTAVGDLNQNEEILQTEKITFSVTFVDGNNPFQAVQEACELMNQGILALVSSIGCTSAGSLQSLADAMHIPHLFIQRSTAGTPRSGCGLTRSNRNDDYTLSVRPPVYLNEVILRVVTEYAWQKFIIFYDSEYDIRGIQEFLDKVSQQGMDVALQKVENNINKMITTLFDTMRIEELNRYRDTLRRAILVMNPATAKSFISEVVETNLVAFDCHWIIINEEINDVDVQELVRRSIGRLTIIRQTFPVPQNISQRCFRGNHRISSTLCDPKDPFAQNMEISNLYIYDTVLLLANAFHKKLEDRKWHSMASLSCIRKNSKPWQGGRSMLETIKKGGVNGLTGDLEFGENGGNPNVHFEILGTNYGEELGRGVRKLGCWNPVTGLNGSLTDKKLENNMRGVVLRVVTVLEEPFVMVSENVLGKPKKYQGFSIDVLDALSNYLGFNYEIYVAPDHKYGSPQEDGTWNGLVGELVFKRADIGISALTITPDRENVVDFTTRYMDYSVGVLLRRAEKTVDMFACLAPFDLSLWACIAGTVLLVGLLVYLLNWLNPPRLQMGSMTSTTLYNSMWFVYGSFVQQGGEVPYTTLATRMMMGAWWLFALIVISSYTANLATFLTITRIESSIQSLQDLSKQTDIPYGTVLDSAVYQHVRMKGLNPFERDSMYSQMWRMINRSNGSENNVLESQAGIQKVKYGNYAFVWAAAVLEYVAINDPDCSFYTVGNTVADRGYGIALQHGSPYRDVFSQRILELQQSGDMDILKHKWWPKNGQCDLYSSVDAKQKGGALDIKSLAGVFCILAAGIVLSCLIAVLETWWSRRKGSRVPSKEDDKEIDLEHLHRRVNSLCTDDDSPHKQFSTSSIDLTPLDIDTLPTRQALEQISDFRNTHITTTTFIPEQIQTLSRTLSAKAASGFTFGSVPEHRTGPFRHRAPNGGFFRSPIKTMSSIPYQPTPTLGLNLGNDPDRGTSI
Procedure, shortened: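 Oocytes expressing the Lc mutant were kept in 25 μM NASP to prevent cytotoxicity. Two-electrode voltage clamp at −40 mV and 23°C, 24–72 h after cRNA injection. Bath: 90 mM NaCl, 3 mM KCl, 0.5 mM BaCl2, 10 mM HEPES, pH 7.6. Choline or NMDG chloride balanced Cl− and osmolarity. Values are fold increase over the Ca2+-free spontaneously active baseline on applying 3 mM Ca2+, given as mean ± SEM over oocytes.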

GluRδ2^Wt C811S = target: T2, GluRδ2^Wt C811S (Rattus norvegicus, UniProt Q63226, C811S); test: Two-electrode voltage-clamp recordings in Xenopus oocytes, GluRδ2^Wt C811S; assay type: cell-based; settings: data not shown
T2 sequence (Q63226 24-1007 C811S): T1 sequence (Q63226 24-1007 A654T/D742A) with T631A, A719D, C788S

## [Ca+2] [Ca^2+, calcium]
GluRδ2^Lc D742A
  Ca^2+ potentiation (relative to baseline): 3.5 ± 0.11 fold

## N[C@H](CO)C(=O)O [D-serine]
GluRδ2^Wt C811S
  response to D-serine: Neither the C811S mutation nor the triple P528C+L789C+C811S mutation resulted in measurable responses
